pKi: −log10 of the molar value.
Key:
[1] = target: Beta-2 adrenergic receptor (Mus musculus, UniProt P18762); experiment: Ki value was determined by accumulation of c-AMP in S-49 mouse lymphoma cells (Beta2).; type: cell-based
In short: (§1)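 Antagonist Ki from in vitro inhibition of cyclic AMP accumulation, with cAMP quantified by radioimmunoassay. Cells were prepared as in the group's earlier work. Ki was calculated with the Cheng–Prusoff equation. The four single stereoisomers of each derivative, the stereoisomeric mixture and the parent drug were tested. Relative potency is given versus the parent drug.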

[2] = species: Rattus norvegicus; experiment: Biological activity in vitro, Ki value was determined by accumulation of c-AMP in rat fat cells (Beta1).; type: functional, cell-based; in short: as §1
[3] = species: Rattus norvegicus; experiment: Relative potency(RP) was determined for the biological activity determined in rat fat cells (Beta1); type: functional
In short: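 Rat fat cells (β1), prepared as previously described, were assayed in vitro for antagonist inhibition of cAMP accumulation, with cAMP measured by radioimmunoassay. Ki values were calculated with the Cheng–Prusoff equation. Potency is expressed relative to the progenitor drug, which was tested alongside the individual stereoisomers and the stereoisomeric mixture.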

Sequence of Beta-2 adrenergic receptor (P18762 whole entry): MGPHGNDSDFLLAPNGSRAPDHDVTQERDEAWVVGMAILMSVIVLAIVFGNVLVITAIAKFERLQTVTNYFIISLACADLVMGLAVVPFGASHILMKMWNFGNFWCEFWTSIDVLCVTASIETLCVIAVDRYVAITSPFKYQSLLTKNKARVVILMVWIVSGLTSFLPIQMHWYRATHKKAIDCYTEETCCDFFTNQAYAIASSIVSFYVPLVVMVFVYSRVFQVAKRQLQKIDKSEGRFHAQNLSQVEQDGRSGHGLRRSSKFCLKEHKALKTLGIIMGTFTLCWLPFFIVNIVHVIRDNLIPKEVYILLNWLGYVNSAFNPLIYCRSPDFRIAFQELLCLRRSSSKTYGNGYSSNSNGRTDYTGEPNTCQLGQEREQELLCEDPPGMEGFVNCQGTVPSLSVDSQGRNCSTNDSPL

pKi [1] | SMILES | pKi [2] | Relative potency [3]
4.36 | Cc1ccc(NC(=O)CCCCC(C)NCC(O)COc2cccc3ccccc23)cc1 (stereo unspecified) |  | 
6.09 | CC(=O)Nc1ccc(OC[C@@H](O)CN[C@H](C)CCCCC(=O)Nc2ccc(C)cc2)cc1 | 6.59 | 2.71
6.84 | CC(=O)Nc1ccc(OC[C@@H](O)CN[C@H](C)CCCCC(=O)Nc2ccc(C(F)(F)F)cc2)cc1 | 7.51 | 22.6
5.66 | CC(=O)Nc1ccc(OC[C@H](O)CN[C@H](C)CCCCC(=O)Nc2ccc(C(F)(F)F)cc2)cc1 | 6.62 | 2.92
5.03 | CC(=O)Nc1ccc(OC[C@H](O)CN[C@@H](C)CCCCC(=O)Nc2ccc(C)cc2)cc1 | 5.58 | 0.267
6.41 | CC(=O)Nc1ccc(OCC(O)CNC(C)CCCCC(=O)Nc2ccc(C(F)(F)F)cc2)cc1 (stereo unspecified) | 6.89 | 7.8
4.34 | C[C@H](CCCCC(=O)Nc1ccc(C(F)(F)F)cc1)NC[C@H](O)COc1cccc2ccccc12 |  | 
5.04 | Cc1ccc(NC(=O)CCCC[C@@H](C)NC[C@H](O)COc2cccc3ccccc23)cc1 |  | 
5.93 | CC(=O)Nc1ccc(OCC(O)CNC(C)CCCCC(=O)Nc2ccc(C)cc2)cc1 (stereo unspecified) | 6.59 | 2.71
4.11 | CC(CCCCC(=O)Nc1ccc(C(F)(F)F)cc1)NCC(O)COc1cccc2ccccc12 (stereo unspecified) |  | 
5.55 | CC(=O)Nc1ccc(OC[C@@H](O)CN[C@@H](C)CCCCC(=O)Nc2ccc(C(F)(F)F)cc2)cc1 | 6.46 | 2
3.89 | C[C@H](CCCCC(=O)Nc1ccc(C(F)(F)F)cc1)NC[C@@H](O)COc1cccc2ccccc12 |  | 
4.81 | CC(=O)Nc1ccc(OC[C@@H](O)CN[C@@H](C)CCCCC(=O)Nc2ccc(C)cc2)cc1 | 5.80 | 0.442
4.39 | Cc1ccc(NC(=O)CCCC[C@H](C)NC[C@H](O)COc2cccc3ccccc23)cc1 |  | 
3.71 | Cc1ccc(NC(=O)CCCC[C@@H](C)NC[C@@H](O)COc2cccc3ccccc23)cc1 |  | 
4.41 | C[C@@H](CCCCC(=O)Nc1ccc(C(F)(F)F)cc1)NC[C@H](O)COc1cccc2ccccc12 |  | 
4.27 | CC(=O)Nc1ccc(OC[C@H](O)CN[C@H](C)CCCCC(=O)Nc2ccc(C)cc2)cc1 | 5.70 | 0.351
4.21 | CC(=O)Nc1ccc(OC[C@H](O)CN[C@@H](C)CCCCC(=O)Nc2ccc(C(F)(F)F)cc2)cc1 (mixture of isomers) | 5.17 | 0.104
3.71 | Cc1ccc(NC(=O)CCCC[C@H](C)NC[C@@H](O)COc2cccc3ccccc23)cc1 (racemic) |  | 
3.75 | C[C@@H](CCCCC(=O)Nc1ccc(C(F)(F)F)cc1)NC[C@@H](O)COc1cccc2ccccc12 (racemic) |  | 
 | CC(=O)Nc1ccc(OCC(O)CNC(C)C)cc1 (stereo unspecified) [PRACTOLOL] | 6.15 | 

Source: ChEMBL document CHEMBL1124937 (J Med Chem, 1990)
